Values joined by “and” are separate entries in the source; they are usually repeats but may differ in a detail not shown here. Equal values may be shown once.

Data on two compounds can be found in article PMC5131535 (ACS chemical neuroscience, 2016).

One series relates to L-type calcium channel. The series can be described thus: Lead Profiling Screen. The format is binding. Conditions: significant interaction.
In another series the target is Sigma σ1 receptor (Homo sapiens, UniProt Q99720). The series can be described thus: Lead Profiling Screen. The format is binding. The settings on record: significant interaction.
Series [1] can be described thus: Protein binding in plasma. Conditions: mouse.
Series [2] can be described thus: Protein binding in plasma. The settings on record: human.
Another series concerns the target Dopamine D4.2 receptor (Homo sapiens, UniProt P21917, DEL265-296). Nature of the series: Lead Profiling Screen. It counts as binding. The settings on record: significant interaction.
Another series concerns the target T1, Kir2.3 (Homo sapiens, UniProt P48050).
T1 sequence (P48050 1-445): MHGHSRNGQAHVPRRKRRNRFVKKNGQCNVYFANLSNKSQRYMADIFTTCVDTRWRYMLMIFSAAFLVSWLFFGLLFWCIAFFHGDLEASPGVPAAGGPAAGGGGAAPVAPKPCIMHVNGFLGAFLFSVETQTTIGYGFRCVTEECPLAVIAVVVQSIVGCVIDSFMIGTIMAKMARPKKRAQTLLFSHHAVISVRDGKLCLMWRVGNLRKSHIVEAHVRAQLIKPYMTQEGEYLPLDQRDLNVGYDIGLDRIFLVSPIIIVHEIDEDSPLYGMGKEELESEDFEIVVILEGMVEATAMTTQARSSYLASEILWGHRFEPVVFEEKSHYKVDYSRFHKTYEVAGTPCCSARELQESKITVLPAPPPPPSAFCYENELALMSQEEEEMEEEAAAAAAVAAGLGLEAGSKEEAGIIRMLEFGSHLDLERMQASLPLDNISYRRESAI
Nature of the series: Tl+ flux selectivity assay, Kir2.3. The settings on record: for Kir Channel Selectivity (Fold) 2.3: Thallium flux, Kir7.1 over Kir2.3. The format is cell-based.

A further series addresses T2, Kir2.1 (Homo sapiens, UniProt P63252).
T2 sequence (P63252 1-427): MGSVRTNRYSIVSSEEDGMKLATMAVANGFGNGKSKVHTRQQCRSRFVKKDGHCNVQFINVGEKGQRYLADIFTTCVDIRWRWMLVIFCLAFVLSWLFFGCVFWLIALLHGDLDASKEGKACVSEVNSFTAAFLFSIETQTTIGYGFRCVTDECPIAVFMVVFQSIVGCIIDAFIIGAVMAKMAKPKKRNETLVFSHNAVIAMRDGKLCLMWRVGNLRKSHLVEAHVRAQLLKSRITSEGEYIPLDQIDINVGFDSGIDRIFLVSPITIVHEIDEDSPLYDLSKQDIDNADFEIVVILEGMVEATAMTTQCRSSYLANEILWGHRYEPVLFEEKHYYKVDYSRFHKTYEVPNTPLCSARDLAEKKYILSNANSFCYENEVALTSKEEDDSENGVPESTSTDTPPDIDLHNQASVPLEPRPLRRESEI
The series can be described thus: Tl+ flux selectivity assay, Kir2.1. It counts as cell-based. Conditions: for Kir Channel Selectivity (Fold) 2.1: Thallium flux, Kir7.1 over Kir2.1. The gist of the method:
(§1)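 Tetracycline-inducible stable T-REx-HEK-293 lines, induced overnight with 1 µg/ml tetracycline in DMEM/10% dialyzed FBS. Cells loaded 1 hr with 1.2 µM Thallos-AM in HBSS/20 mM HEPES pH 7.3 with 0.01% Pluronic F-127. Baseline fluorescence (ex 470, em 540 nm) read at 1 Hz before adding stimulus buffer with 1.8 mM Tl₂SO₄. Traces normalized to first point and vehicle-subtracted; slope taken 5–20 s post-Tl⁺; IC50 by nonlinear regression of CRCs.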

Another series deals with Norepinephrine receptor (Homo sapiens, UniProt P23975). Nature of the series: Lead Profiling Screen. The format is binding. The settings on record: significant interaction.
Series [3] in a line: CNS distribution study in mice. It counts as in vivo, mouse. The settings on record: average of four mice.
Series [4] is described as follows: Protein binding in plasma. Conditions: rat.
Another series has as its target Dopamine D2S receptor (Homo sapiens, UniProt P14416). The series can be described thus: Lead Profiling Screen. The settings on record: significant interaction. The format is binding.
For another series, the target named is Kir7.1 E149Q/M125R (Homo sapiens, UniProt O60928, E149Q/M125R). Nature of the series: Whole-cell patch clamp, Kir7.1 E149Q/M125R mutant. The format is cell-based. Conditions: -120 mV. The gist of the method:
(§2)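 Human Kir7.1 (WT or mutant) was transiently co-transfected with EGFP into HEK-293T cells, which were replated next day on poly-L-lysine coverslips. Whole-cell clamp used bath 5 mM KCl, pH 7.4, and pipette 135 mM KCl, pH 7.3. Cells were held at −75 mV, stepped 500 ms to −120 mV, then ramped to 120 mV, every 5 s. Increasing test-compound doses were superfused, then BaCl₂ block; current read at −120 mV; variable-slope Hill fit, mean of n = 5.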
(In general: In patch-clamp work, channel activity is measured electrically.)

The next series deals with Kir7.1-WT-A150S (Homo sapiens, UniProt O60928, A150S). The series can be described thus: Whole-cell patch clamp, Kir7.1-WT-A150S mutant. Conditions: -120 mV. It counts as cell-based. The gist of the method:
as §2

Another series deals with T3, Kir7.1-M125R (Homo sapiens, UniProt O60928, M125R).
T3 sequence (O60928 1-360 M125R): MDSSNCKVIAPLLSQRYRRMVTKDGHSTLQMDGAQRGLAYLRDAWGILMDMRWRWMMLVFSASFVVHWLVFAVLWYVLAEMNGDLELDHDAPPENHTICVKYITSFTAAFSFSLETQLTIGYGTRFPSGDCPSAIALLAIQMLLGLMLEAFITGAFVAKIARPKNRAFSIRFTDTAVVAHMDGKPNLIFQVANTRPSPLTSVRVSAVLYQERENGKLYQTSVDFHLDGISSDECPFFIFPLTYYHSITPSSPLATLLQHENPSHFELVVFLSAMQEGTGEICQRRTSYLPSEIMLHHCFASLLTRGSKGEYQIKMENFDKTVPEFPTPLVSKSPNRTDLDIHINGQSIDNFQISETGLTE
Nature of the series: Whole-cell voltage clamp, Kir7.1-M125R. The format is cell-based. The essentials:
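HEK-293T cells transiently co-transfected with WT or mutant human Kir7.1 plus EGFP marker, replated next day on poly-L-lysine coverslips. Bath: 135 NaCl, 5 KCl, pH 7.4; pipette: 135 KCl, 1 EGTA, pH 7.3 (mM). Hold −75 mV, step to −120 mV for 500 ms, ramp to 120 mV. Increasing test compound concentrations superfused, then Ba²⁺ block. Inhibition at −120 mV; Hill-equation IC50, n = 5.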

The next series deals with Kir1.1 (Rattus norvegicus, UniProt P35560). The series can be described thus: Tl+ flux selectivity assay, Kir1.1. The format is cell-based. The gist of the method: as §1
Kir1.1, sequence (P35560 whole entry): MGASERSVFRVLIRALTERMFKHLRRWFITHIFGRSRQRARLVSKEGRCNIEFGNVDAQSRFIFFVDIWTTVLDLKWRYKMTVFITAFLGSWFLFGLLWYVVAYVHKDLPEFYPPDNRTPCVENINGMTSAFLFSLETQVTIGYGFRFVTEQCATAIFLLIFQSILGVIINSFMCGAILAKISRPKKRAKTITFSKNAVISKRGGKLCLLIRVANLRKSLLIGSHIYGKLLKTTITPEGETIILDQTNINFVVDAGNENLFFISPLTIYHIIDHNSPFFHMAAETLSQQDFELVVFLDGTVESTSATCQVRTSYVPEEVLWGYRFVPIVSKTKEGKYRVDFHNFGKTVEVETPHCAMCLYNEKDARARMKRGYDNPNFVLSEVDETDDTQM

Kir7.1-WT-A150S, sequence (O60928 whole entry A150S): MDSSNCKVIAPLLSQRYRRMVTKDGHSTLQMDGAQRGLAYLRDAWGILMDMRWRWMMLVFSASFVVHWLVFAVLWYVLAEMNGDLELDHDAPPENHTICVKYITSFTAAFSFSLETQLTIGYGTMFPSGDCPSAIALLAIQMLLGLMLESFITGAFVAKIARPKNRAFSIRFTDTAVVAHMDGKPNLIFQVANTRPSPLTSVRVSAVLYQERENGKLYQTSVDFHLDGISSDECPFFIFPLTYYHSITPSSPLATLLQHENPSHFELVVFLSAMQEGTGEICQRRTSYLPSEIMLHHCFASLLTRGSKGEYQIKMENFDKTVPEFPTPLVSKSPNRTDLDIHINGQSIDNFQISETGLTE
Kir7.1 E149Q/M125R, sequence (O60928 whole entry M125R/E149Q, the tested form may be a part): as the sequence (O60928 whole entry A150S) above, with M125R, E149Q, S150A counted along it
Dopamine D2S receptor, sequence (P14416 1-414 isoform P14416-2): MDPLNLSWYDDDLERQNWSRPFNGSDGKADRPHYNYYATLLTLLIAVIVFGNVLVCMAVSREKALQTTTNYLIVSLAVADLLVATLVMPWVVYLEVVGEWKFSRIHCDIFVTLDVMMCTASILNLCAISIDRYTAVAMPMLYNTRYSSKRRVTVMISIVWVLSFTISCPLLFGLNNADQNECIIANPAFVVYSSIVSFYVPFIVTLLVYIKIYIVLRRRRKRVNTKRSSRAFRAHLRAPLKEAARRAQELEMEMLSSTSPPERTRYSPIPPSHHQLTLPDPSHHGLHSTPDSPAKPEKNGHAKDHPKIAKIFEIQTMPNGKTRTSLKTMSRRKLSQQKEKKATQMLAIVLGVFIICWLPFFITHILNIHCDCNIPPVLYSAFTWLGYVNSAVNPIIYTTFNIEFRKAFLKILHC
Norepinephrine receptor, sequence (P23975 whole entry): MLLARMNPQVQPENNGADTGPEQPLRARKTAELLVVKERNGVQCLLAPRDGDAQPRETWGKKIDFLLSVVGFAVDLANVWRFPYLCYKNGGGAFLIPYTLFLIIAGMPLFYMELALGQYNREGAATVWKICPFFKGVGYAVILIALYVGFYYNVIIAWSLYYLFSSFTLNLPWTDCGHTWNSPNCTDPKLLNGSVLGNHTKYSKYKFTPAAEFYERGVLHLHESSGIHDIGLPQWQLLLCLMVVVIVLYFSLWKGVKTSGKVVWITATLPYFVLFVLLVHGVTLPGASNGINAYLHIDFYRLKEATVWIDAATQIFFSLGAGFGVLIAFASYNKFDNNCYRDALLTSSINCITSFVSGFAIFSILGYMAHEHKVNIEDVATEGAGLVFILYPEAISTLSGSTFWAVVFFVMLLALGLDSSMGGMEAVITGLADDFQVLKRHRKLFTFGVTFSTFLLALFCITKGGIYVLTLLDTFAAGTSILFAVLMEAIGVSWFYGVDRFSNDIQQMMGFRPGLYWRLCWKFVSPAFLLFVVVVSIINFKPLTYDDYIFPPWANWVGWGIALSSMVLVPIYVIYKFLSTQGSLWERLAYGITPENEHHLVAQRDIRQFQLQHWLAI
Sigma σ1 receptor, sequence (Q99720 whole entry): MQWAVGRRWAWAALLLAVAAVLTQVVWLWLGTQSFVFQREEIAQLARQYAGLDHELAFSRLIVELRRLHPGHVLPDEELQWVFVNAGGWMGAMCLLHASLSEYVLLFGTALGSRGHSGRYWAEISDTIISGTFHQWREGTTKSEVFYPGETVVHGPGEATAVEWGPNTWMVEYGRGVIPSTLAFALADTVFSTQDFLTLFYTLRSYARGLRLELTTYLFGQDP

Consider `CC(C)OC(=O)NC1CCN(Cc2cc(Cl)c3cccnc3c2O)CC1` [Compound 19, iso-Propyl (1-((5-chloro-8-hydroxyquinolin-7-yl)methyl)piperidin-4-yl)carbamate], for which, in the series on L-type calcium channel, the “Radioligand displacement, L-type calcium channel” value is above 50%. In addition, at Sigma σ1 receptor, the “Radioligand displacement, Sigma σ1 receptor” value was above 50%. Further, the fraction unbound (in general, the share of the substance not bound to proteins or other matrix) in series [1] amounted to 0.114; in series [2], 0.01; in [4], 0.088. Besides, the “Radioligand displacement, Dopamine D4.2 receptor” value on Dopamine D4.2 receptor is on record as above 50%. In addition, the “Kir Channel Selectivity (Fold) 2.3” value at Kir2.3 is “at least 23 Fold”; at Kir2.3 (listed as 19 (ML418)), above 23 Fold. For the same compound, the figures for the “Kir Channel Selectivity (Fold) 2.1” value at Kir2.1 and at Kir2.1 (listed as 19 (ML418)) were “at least 23 Fold” and above 23 Fold, respectively. Further, the “Radioligand displacement, Norepinephrine receptor” value at Norepinephrine receptor is listed as above 50%. In series [3], the brain concentration is given as 323.9 ng/g. Further, at Dopamine D2S receptor, the “Radioligand displacement, Dopamine D2S receptor” value is listed as above 50%.

On to `Oc1c(CN2CCC(Cc3ccccc3)CC2)cc(Cl)c2cccnc12` [VU714], for which, on Kir7.1 E149Q/M125R (3 µM), the “Effect of mutation E149Q/M125R on sensitivity” value is recorded as “partial, albeit significant (P<0.05), loss of sensitivity”. The IC50 – broadly, the concentration that inhibits the measured activity by half – on Kir7.1 E149Q/M125R (read-out: Kir7.1-M125R-E149Q IC50, patch clamp) is 18.1 µM and ~18 µM; on Kir7.1-WT-A150S (read-out: Kir7.1-WT-A150S IC50, patch clamp) it was 6.9 µM and ~7 µM; on Kir7.1-M125R (read-out: Kir7.1-M125R IC50 (whole-cell voltage clamp), -120 mV) it was 1500 nM and 1600 nM and ~2000 nM; at Kir2.3 (read-out: Kir2.3 IC50 (Tl+ flux)) it was above 30 µM; at Kir2.1 (read-out: Kir2.1 IC50 (Tl+ flux)), above 30 µM; on Kir1.1 (read-out: Kir1.1 (ROMK) IC50 (Tl+ flux)), 16 µM. The “Effect of mutation A150S on inhibition” value at Kir7.1-WT-A150S (3 µM) is listed as “partial loss of inhibition”. Moreover, on Kir7.1-M125R, the “Shift in IC50, patch clamp electrophysiology compared with Tl+ flux” value is recorded as 3.7 fold. Further, on Kir7.1-M125R (10 µM), the “Inhibition of outward and inward Kir7.1-M125R-mediated current” value is reported as “fully inhibited”. For the same compound, the “Effect of M125R mutation on sensitivity” value at Kir7.1-M125R (compared with WT) is “does not alter VU714 sensitivity”. Moreover, the “Kir Channel Selectivity (Fold) 2.3” value on Kir2.3 is above 5 Fold. Besides, at Kir2.1, the “Kir2.1 IC50 (Tl+ flux)” value was “insensitive”. Besides, the “Kir Channel Selectivity (Fold) 2.1” value on Kir2.1 is reported as above 5 Fold. Besides, the “Kir1.1 (ROMK) IC50 (Tl+ flux)” value at Kir1.1 is “weakly inhibited”.
